Source: ChEMBL document CHEMBL4152223 (Eur J Med Chem, 2018)
Converted amounts (≈) assume the structure as drawn.

Tests used:
[1] = tested on: Mycobacterium kansasii; test: Antimycobacterial activity against Mycobacterium kansasii 235/80 after 7 days; type: functional; details: 235/80, 168 h
[2] = tested on: HepG2; test: Cytotoxicity against human HepG2 cells assessed as reduction in cell viability by MTS assay; type: cell-based
Summary of the method: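 HepG2 human hepatocellular carcinoma cells (passage 2-4) were cultured in Eagle's MEM with 10% FBS, 1% L-glutamine and non-essential amino acids. Compounds were dissolved in DMSO and tested in triplicate at eight concentrations. Viability was read by colorimetric MTS tetrazolium reduction. Controls were 100% viability and 0% viability (10% DMSO). IC50 is the concentration reducing viability to 50% of control.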

[3] = tested on: Mycobacterium kansasii; test: Antimycobacterial activity against Mycobacterium kansasii 235/80 after 21 days; type: functional; details: 235/80, 504 h
[4] = tested on: Mycobacterium tuberculosis; test: Antimycobacterial activity against Mycobacterium tuberculosis H37Rv after 21 days; type: functional; details: 504 h
[5] = tested on: Mycobacterium kansasii; test: Antimycobacterial activity against Mycobacterium kansasii 6509/96 after 21 days; type: functional; details: 6509/96, 504 h
[6] = tested on: Mycobacterium kansasii; test: Antimycobacterial activity against Mycobacterium kansasii 6509/96 after 14 days; type: functional; details: 6509/96, 336 h
[7] = tested on: Mycobacterium kansasii; test: Antimycobacterial activity against Mycobacterium kansasii 235/80 after 14 days; type: functional; details: 235/80, 336 h
[8] = tested on: Mycobacterium avium; test: Antimycobacterial activity against INH/RIF/OFX resistant Mycobacterium avium 330/88 after 21 days; type: functional; details: 330/88, 504 h
[9] = tested on: Mycobacterium avium; test: Antimycobacterial activity against INH/RIF/OFX resistant Mycobacterium avium 330/88 after 14 days; type: functional; details: 330/88, 336 h
[10] = tested on: Mycobacterium tuberculosis; test: Antimycobacterial activity against Mycobacterium tuberculosis H37Rv after 14 days; type: functional; details: 336 h
[11] = Selectivity index, ratio of IC50 for human HepG2 cells to MIC for Mycobacterium tuberculosis H37Rv after 14 days; type: toxicity; details: read-out: Selectivity Index
Summary of the method: (§1)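 SI is calculated as HepG2 IC50 divided by MIC. HepG2 cells (passage 2-4) were grown in EMEM with 10% FBS, L-glutamine and non-essential amino acids. Compounds in DMSO were tested in triplicate at eight concentrations, and viability was read by MTS tetrazolium reduction. IC50 is the concentration reducing viability to 50% of control. 10% DMSO served as the 0% viability control.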

[12] = tested on: Mycobacterium kansasii; test: Antimycobacterial activity against Mycobacterium kansasii 6509/96 after 7 days; type: functional; details: 6509/96, 168 h
[13] = Selectivity index, ratio of IC50 for human HepG2 cells to MIC for Mycobacterium kansasii 6509/96; type: toxicity; details: read-out: Selectivity Index; summary of the method: as §1
[14] = Selectivity index, ratio of IC50 for human HepG2 cells to MIC for Mycobacterium kansasii 235/80; type: toxicity; details: read-out: Selectivity Index; summary of the method: as §1

SMILES | MIC [1] [µM] | IC50 [2] [µM] | MIC [3] [µM] | MIC [4] [µM] | MIC [5] [µM] | MIC [6] [µM] | MIC [7] [µM] | MIC [8] [µM] | MIC [9] [µM] | MIC [10] [µM] | selectivity ratio at 336 h [11] | MIC [12] [µM] | selectivity ratio [13] | selectivity ratio [14]
CCCCCCNC(=O)NNC(=O)c1ccncc1 | 250 (≈ 66.1 µg/mL) | > 1000 | 250 (≈ 66.1 µg/mL) | 32 (≈ 8.46 µg/mL) | 500 (≈ 132 µg/mL) | 500 (≈ 132 µg/mL) | 250 (≈ 66.1 µg/mL) | 500 (≈ 132 µg/mL) | 500 (≈ 132 µg/mL) | 32 (≈ 8.46 µg/mL) | > 31.3 | 250 (≈ 66.1 µg/mL) | – | –
CCNC(=O)NNC(=O)c1ccncc1 | 32 (≈ 6.66 µg/mL) | > 4000 | 62.5 (≈ 13 µg/mL) | 2 (≈ 0.416 µg/mL) | 62.5 (≈ 13 µg/mL) | 62.5 (≈ 13 µg/mL) | 62.5 (≈ 13 µg/mL) | > 1000 | 1000 (≈ 208 µg/mL) | 1 (≈ 0.208 µg/mL) | > 2000 | 32 (≈ 6.66 µg/mL) | > 64 | > 64
CCCNC(=O)NNC(=O)c1ccncc1 | 4 (≈ 0.889 µg/mL) | > 5000 | 16 (≈ 3.56 µg/mL) | 1 (≈ 0.222 µg/mL) | 8 (≈ 1.78 µg/mL) | 8 (≈ 1.78 µg/mL) | 8 (≈ 1.78 µg/mL) | 500 (≈ 111 µg/mL) | 250 (≈ 55.6 µg/mL) | 1 (≈ 0.222 µg/mL) | > 5000 | 4 (≈ 0.889 µg/mL) | > 312 | > 312
CCCCCCCCCCCNc1nnc(-c2ccncc2)o1 | 8 (≈ 2.53 µg/mL) | 172 | 32 (≈ 10.1 µg/mL) | 32 (≈ 10.1 µg/mL) | 250 (≈ 79.1 µg/mL) | 125 (≈ 39.6 µg/mL) | 16 (≈ 5.06 µg/mL) | 500 (≈ 158 µg/mL) | 500 (≈ 158 µg/mL) | 32 (≈ 10.1 µg/mL) | 5.4 | 125 (≈ 39.6 µg/mL) | – | –
CCCCCCCCCNC(=O)NNC(=O)c1ccncc1 | 32 (≈ 9.81 µg/mL) | > 250 | 125 (≈ 38.3 µg/mL) | 125 (≈ 38.3 µg/mL) | 125 (≈ 38.3 µg/mL) | 125 (≈ 38.3 µg/mL) | 62.5 (≈ 19.2 µg/mL) | 250 (≈ 76.6 µg/mL) | 250 (≈ 76.6 µg/mL) | 62.5 (≈ 19.2 µg/mL) | – | 62.5 (≈ 19.2 µg/mL) | – | –
CCCCCCCNC(=O)NNC(=O)c1ccncc1 | 62.5 (≈ 17.4 µg/mL) | > 500 | 125 (≈ 34.8 µg/mL) | 62.5 (≈ 17.4 µg/mL) | 250 (≈ 69.6 µg/mL) | 250 (≈ 69.6 µg/mL) | 125 (≈ 34.8 µg/mL) | 250 (≈ 69.6 µg/mL) | 250 (≈ 69.6 µg/mL) | 32 (≈ 8.91 µg/mL) | – | 125 (≈ 34.8 µg/mL) | – | –
